High-throughput results as filed in PubChem BioAssay.
TRPC6 activator – mouse TRPC6 channel activation; HEK293-TRPC6 membrane potential dye fluorescence; stronger effect = higher value; B-score at 10 µM; actives 0.13% (n = 310,000);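 active means B-score of the integrated fluorescence ratio above library mean plus 3 SD, and starting fluorescence ratio within library mean plus 5 SD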;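 further: higher score means more depolarization so channel activation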
Target sequence (Q61143 whole entry, looked up): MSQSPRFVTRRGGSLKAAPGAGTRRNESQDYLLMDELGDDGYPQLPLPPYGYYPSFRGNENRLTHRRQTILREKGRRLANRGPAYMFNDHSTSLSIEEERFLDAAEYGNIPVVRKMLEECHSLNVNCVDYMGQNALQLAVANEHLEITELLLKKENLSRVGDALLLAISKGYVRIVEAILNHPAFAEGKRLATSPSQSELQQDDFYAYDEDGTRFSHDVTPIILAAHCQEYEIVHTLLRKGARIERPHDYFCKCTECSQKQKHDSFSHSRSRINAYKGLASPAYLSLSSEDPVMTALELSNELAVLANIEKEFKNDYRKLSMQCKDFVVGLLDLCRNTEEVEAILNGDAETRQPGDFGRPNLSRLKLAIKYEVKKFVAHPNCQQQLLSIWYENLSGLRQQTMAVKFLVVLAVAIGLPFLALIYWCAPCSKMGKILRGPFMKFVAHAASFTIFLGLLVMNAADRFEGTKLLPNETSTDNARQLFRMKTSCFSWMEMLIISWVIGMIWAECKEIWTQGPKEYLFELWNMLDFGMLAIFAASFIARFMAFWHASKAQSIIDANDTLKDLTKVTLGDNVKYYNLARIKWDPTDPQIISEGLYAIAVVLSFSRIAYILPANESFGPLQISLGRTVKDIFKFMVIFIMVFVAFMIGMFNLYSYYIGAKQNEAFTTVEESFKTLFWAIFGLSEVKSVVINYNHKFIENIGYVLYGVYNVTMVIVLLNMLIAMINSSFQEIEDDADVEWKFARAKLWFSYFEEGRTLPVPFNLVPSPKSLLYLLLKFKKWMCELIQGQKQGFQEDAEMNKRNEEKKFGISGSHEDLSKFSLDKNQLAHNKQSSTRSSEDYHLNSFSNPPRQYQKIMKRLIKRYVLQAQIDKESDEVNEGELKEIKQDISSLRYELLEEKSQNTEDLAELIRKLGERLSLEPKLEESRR
TRPC4 PAM – allosteric potentiators of mouse TRPC4 channel | AID 2227 | actives 0.42% (n = 310,000) | B-score at 10 µM | Q9QUQ5 | HEK293 TRPC4beta/mu-opioid, DAMGO EC20, Fluo-4 Ca2+ flux; stronger effect = higher value;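 active means B-score of calcium response area above 5 SD of library B-scores, with initial fluorescence ratio within 5 SD of library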
TRPC4 block – blocks the mouse TRPC4 cation channel; Q9QUQ5; HEK293 TRPC4beta/mu-opioid, DAMGO-evoked Fluo4 calcium flux; stronger effect = lower value; B-score at 10 µM; actives 0.39% (n = 300,000); AID 2247;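 active means B-score over 3 SD under the library average, no early fluorescence shift, positive overall ratio signal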
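test system = HEK293 cells with stable TRPC4beta plus mu-opioid receptor expression | detection = Fluo4 Ca2+ flux fluorescence | read-out = integrated fluorescence ratio relative to baseline, converted to per-well B score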
Kir21 block – inhibitors of mouse Kir2.1 inward-rectifier potassium channel; P35561; HEK293-Kir2.1, FluxOR thallium flux fluorescence; stronger effect = lower value; B-score at 10 µM; actives 0.85% (n = 310,000); AID 1672;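 active means fluorescence ratio B-score at or below minus 3 SD of library scores, with starting-brightness B-score within 2 SD, cut at about -4.2 in these data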;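 further: channel flux triggered by added potassium and thallium sulfate stimulus; B-score of peak minus minimum fluorescence over baseline after thallium stimulus; more negative B-score means stronger Kir2.1 block with less thallium influx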
TRPC4 act – activators of mouse TRPC4 channel | Q9QUQ5 | HEK293 TRPC4beta/mu-opioid, Fluo4 calcium fluorescence; stronger effect = higher value | B-score at 10 µM | actives 0.49% (n = 310,000);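 active means B-score above 5 SD of library B-scores, and initial fluorescence ratio not above library mean plus 5 SD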;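 further: positive B-score marks a calcium rise read as TRPC4 activation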
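Material: HEK293 stable line with TRPC4beta plus mu-opioid receptor; technique: Fluo4 calcium-sensitive dye fluorescence, kinetic, 1 Hz baseline; timing: Fluo4 dye loading 45 min at room temperature, 110 s recording; controls: assay buffer as low control, maximal DAMGO as high control; read-out: integrated baseline-normalised fluorescence ratio, converted to per-well B score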
TRPC6 inhibitor – mouse TRPC6 channel inhibition; Q61143; HEK293-TRPC6, membrane potential dye, ACh-evoked depolarization; stronger effect = lower value; B-score at 10 µM; actives 1.1% (n = 310,000); AID 2553;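 active means B-score under library mean minus 3 SD, initial fluorescence not abnormally high, positive integrated signal ratio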;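 further: B-score derived from integrated fluorescence ratio over the kinetic read; more negative B-score means stronger inhibition of depolarization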
TRPC4 sel inh 2 – mouse TRPC4 off-target activity of TRPC6 inhibitors, second screen; shares compounds with TRPC6 inhibitor; HEK293 TRPC4/MOR, membrane potential dye fluorescence; channel activated by saturating DAMGO dose; inhibition, % at 10 µM; actives 42% (n = 920); AID 2776;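 active means compounds whose fluorescence signal differed from control wells by over 3 SD, either direction, in both duplicate plates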
TRPC4 spec – mouse TRPC4 off-target activity of TRPC6 inhibitors; actives 61% (n = 920); HEK293 TRPC4/mu-opioid, membrane potential fluorescence; activity change, negative = inhibition, % at 10 µM; shares compounds with TRPC6 inhibitor;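 active means rise or fall in signal beyond 3 SD of buffer-only wells in both replicate plates, either sign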;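 further: integrated kinetic ratio of fluorescence range over baseline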
HEK293 MPD ctr 2-1 – second check of TRPC6 inhibitor effects in parental HEK293 cells; actives 31% (n = 920); signal change vs control, % at 10 µM; AID 2779; shares compounds with TRPC6 inhibitor; parental HEK293 membrane potential dye fluorescence; maximal acetylcholine challenge after compound addition;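 active means membrane potential signal moving either way by over 3 SD of the maximum-effect control, in both duplicate plates, meaning non-specific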
HEK293 MPD ctr-1 – parental HEK293 nonspecific activity of TRPC6 inhibitors; parental HEK293 membrane potential dye fluorescence; shares compounds with TRPC6 inhibitor; AID 2780; membrane potential signal change, % at 10 µM; actives 60% (n = 920);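 active means membrane potential signal shifting up or down by more than 3 SD of buffer-only wells, on both duplicate plates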
HEK293 MPD ctr-2 – checks TRPC6 modulator effects in parental HEK293 cells. membrane potential dye fluorescence. actives 51% (n = 2,400). membrane potential signal change, % at 10 µM. AID 488924. shares compounds with TRPC6 inhibitor;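 active means membrane potential signal moves up or down beyond 5 SD from buffer-only wells, on both duplicate plates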
HEK293 MPD ctr 2-2 – second check of TRPC6 modulator effects in parental HEK293 cells; shares compounds with TRPC6 inhibitor; membrane potential dye fluorescence; after compound, maximal acetylcholine stimulation; inhibition, % at 10 µM; actives 14% (n = 2,400); AID 488926;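 active means membrane potential signal drops by more than 5 SD from the mean control signal, in both duplicate plates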
TRPC4 ctr mod – mouse TRPC4 off-target activity of TRPC6 modulators; shares compounds with TRPC6 inhibitor; HEK293 TRPC4/mu-opioid, membrane potential fluorescence; percent change from control (negative = decrease, positive = increase), % at 10 µM; actives 69% (n = 2,400);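 active means membrane potential signal moved up or down beyond 5 SD of buffer control wells, in both duplicate plates, actives on both sides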
TRPC4/MOR inh 2 – second selectivity test of TRPC6 modulators against mouse TRPC4 | shares compounds with TRPC6 inhibitor | HEK293 TRPC4/mu-opioid, membrane potential dye fluorescence; stimulated with maximal-effect DAMGO | inhibition, % at 10 µM | actives 55% (n = 2,400) | AID 488928;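 active means drop in membrane potential signal beyond 5 SD of the control wells in both duplicate plates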;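 further: TRPC4 counter screen for TRPC6 hits run under conditions tuned for TRPC6 not TRPC4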
TRPC6 inh conf – mouse TRPC6 inhibitor confirmation. shares compounds with TRPC6 inhibitor. HEK293-TRPC6, membrane potential dye, ACh-evoked depolarization. inhibition, % at 10 µM. actives 43% (n = 3,300). AID 488960;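 active means fluorescence ratio falls more than 5 SD below the full-stimulation control mean, in both duplicate runs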;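 further: integrated fluorescence ratio of peak minus minimum over baseline after agonist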
TRPC6 act conf – mouse TRPC6 activator confirmation | actives 11% (n = 2,800) | HEK293-TRPC6 membrane potential dye fluorescence, FDSS | AID 488961 | shares compounds with TRPC6 inhibitor | activation, % at 10 µM;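 active means ratio signal rise beyond 5 SD above unstimulated control wells' mean, seen in both duplicate runs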
Each line names hits and unclear results; the compound was inactive in the other large screens (follow-up assays come after a bar, where shown). Shown are actives, neighbours in structure and some others; about 3% of the full set was active somewhere.

CC(C)(C)c1ccc(OC(=O)CN2C(=O)C3C4CCC(C4)C3C2=O)cc1 (stereo not drawn)	TRPC6 inhibitor -5.9 | HEK293 MPD ctr-2 inactive | HEK293 MPD ctr 2-2 inactive | TRPC4 ctr mod inactive | TRPC4/MOR inh 2 inactive | TRPC6 inh conf inactive | TRPC6 act conf inactive
COC(C[C@@H]1O[C@H]1C(=O)[C@@H](C)OCc1ccccc1)OC	none
C#CCNC(=O)C1=C[C@H](c2ccc(C#C)cc2)C[C@H](OCc2ccc(CO)cc2)O1	none
COc1cccc(CNC(=O)CCNS(=O)(=O)c2ccc(C)cc2)c1	none
COc1ccc(CCn2c(=O)[nH]c3cc(C(=O)N4CCN(c5ccccc5)CC4)ccc3c2=O)cc1OC	none
CCOC(=O)C1=NN(c2ccc(Cl)cc2)C(c2ccccc2)CC1=O (stereo not drawn)	TRPC6 inhibitor -7.47 | TRPC4 sel inh 2 inactive | TRPC4 spec inactive | HEK293 MPD ctr 2-1 inactive | HEK293 MPD ctr-1 inactive | TRPC6 inh conf inactive | TRPC6 act conf inactive
COc1cnc(-c2ccccn2)nc1N(C)c1ccccc1	TRPC6 inhibitor -5.9 | HEK293 MPD ctr-2 -59% | HEK293 MPD ctr 2-2 inactive | TRPC4 ctr mod inactive | TRPC4/MOR inh 2 28% | TRPC6 inh conf inactive | TRPC6 act conf inactive
COc1cccc(C2SCC(=O)N2c2ccc(C)cc2)c1OC (stereo not drawn)	TRPC6 inhibitor -5.57 | HEK293 MPD ctr-2 inactive | HEK293 MPD ctr 2-2 inactive | TRPC4 ctr mod 8.0% | TRPC4/MOR inh 2 inactive | TRPC6 inh conf 65.5% | TRPC6 act conf inactive
COc1ccc(CCn2c(SCCN3CCCCC3)nc3ccccc3c2=O)cc1OC	TRPC6 inhibitor -9.23 | TRPC4 sel inh 2 36.5% | TRPC4 spec -12.6% | HEK293 MPD ctr 2-1 inactive | HEK293 MPD ctr-1 -153.0% | TRPC6 inh conf 59.1% | TRPC6 act conf inactive
Cc1ccc(CNC(=O)CSc2nc3c(sc4ccccc43)c(=O)n2CCCN2CCCC2)cc1	TRPC6 inhibitor -5.8 | HEK293 MPD ctr-2 inactive | HEK293 MPD ctr 2-2 inactive | TRPC4 ctr mod 8.0% | TRPC4/MOR inh 2 69% | TRPC6 inh conf 43% | TRPC6 act conf inactive
CCC(C)NS(=O)(=O)c1ccc(NC(=O)C2CCN(C(=O)c3ccco3)CC2)cc1 (stereo not drawn)	none
